# This is a sample that favours compounds with a hit; in the whole collection about 2.9% have one here.
# 5HT1E antag = blocks the human 5-HT1E serotonin receptor. CHO 5-HT1E Ga15 NFAT-bla reporter, FRET, antagonist. inhibition, % at 6 µM. actives 0.99% (n = 65,000);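 active = inhibition above a set limit, the mean inhibition across every tested compound plus 3 SD, cut at about 29% in these data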;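 note: signal is the 460 over 535 nm emission ratio of beta-lactamase substrate; 0% = agonist plus DMSO wells and 100% = wells without agonist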
# S1P3 agonist = activates the human S1P3 receptor; actives 0.1% (n = 60,000); AID 373; Q99500; S1P3 NFAT-BLA reporter cells, agonism, FRET ratio; relative to 1 µM S1P, basal subtracted; activation, % at 4.5 µM;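 active = activation above the screen-wide mean plus 3 SD, cut at about 4.5% in these data, passing the limit was not always enough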
# Target sequence (Q99500 whole entry, looked up): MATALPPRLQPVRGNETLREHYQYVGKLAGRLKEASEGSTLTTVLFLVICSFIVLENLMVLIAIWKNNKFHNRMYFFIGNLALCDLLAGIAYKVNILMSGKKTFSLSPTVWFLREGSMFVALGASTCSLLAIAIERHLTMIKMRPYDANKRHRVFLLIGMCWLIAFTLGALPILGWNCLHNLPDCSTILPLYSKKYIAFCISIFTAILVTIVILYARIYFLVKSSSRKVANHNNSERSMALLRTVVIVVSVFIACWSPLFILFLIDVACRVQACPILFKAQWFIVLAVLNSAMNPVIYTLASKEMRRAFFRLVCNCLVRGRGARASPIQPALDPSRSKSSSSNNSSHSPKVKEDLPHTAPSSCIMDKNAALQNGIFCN
#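 Assay system: CHO cells stably expressing human S1P3, Gα16 and NFAT-β-lactamase reporter. Timing: overnight plating, 4 h compound 37 °C, 2 h substrate RT. Signal: β-lactamase FRET emission ratio 460/535 nm. Measure: percent activation versus median 1 µM S1P response, basal-subtracted, per plate. Repeats: primary screen single test, confirmation screen in triplicate.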
# 5HT1a ag = agonists of human 5-HT1a serotonin receptor | P08908 | CHO 5-HT1a Ga15 NFAT-bla reporter, FRET ratio; 0% basal, 100% maximal reference agonist | activation, % at 10 µM | actives 0.56% (n = 65,000) | AID 567;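 active = activation above the screen-wide mean activation plus 3 SD, cut at about 19% in these data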;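 note: 0% = DMSO wells and 100% = 5-CT at EC100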
# S1P1 ag-PAM = agonists and agonism potentiators of human S1P1 receptor. S1P1 CRE-bla cells, forskolin, beta-lactamase FRET, potentiator mode; S1P1 agonist co-added at EC20, 2 nM; 100% = saturating reference agonist, 0% = basal. activation, % at 9.5 µM. actives 0.57% (n = 56,000);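 active = activation above a cutoff set at the mean activation of all tested compounds plus 3 SD, cut at about 54% in these data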;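 note: forskolin at 4 µM as EC80 and the EC20 agonist is SEW2871; 100% = SEW2871 at its EC100 plus forskolin at EC80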
# 5-HT1A blocker = blocks the human serotonin 5-HT1a receptor | AID 612 | CHO 5-HT1a Ga15 NFAT-bla reporter, antagonist mode | actives 0.68% (n = 62,000) | inhibition, % at 10 µM;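 active = inhibition above the mean of all tested compounds plus 3 SD, cut at about 43% in these data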;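 note: receptor stimulated by 5-CT agonist at 100 nM near EC80; beta-lactamase reporter measured by ratiometric fluorescence of a cleavable substrate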
# 5HT1E ag = activates the human 5-HT1E serotonin receptor | P28566 | CHO 5-HT1E Ga15 NFAT-bla reporter, FRET; 0% DMSO wells, 100% control agonist wells | activation, % at 6 µM | actives 0.69% (n = 65,000) | AID 574;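 active = activation above a set limit, the screen-wide mean activation plus 3 SD, cut at about 8.5% in these data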;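 note: 100% = positive control agonist at 1 µM giving full maximal response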
# Active calls of the source: *; x = no result given.
SMILES,5HT1E antag,S1P3 agonist,5HT1a ag,S1P1 ag-PAM,5-HT1A blocker,5HT1E ag
COc1cccc(OCCn2c(C)c(/C=N/n3cnnc3)c3ccccc32)c1,43*,0,-1,-14,4,0
Cc1cc(-n2c(=O)c(C#N)cc3c(=O)n4ccccc4nc32)no1,-39,11*,72*,-124,-114,19*
COc1cc(C)c(N)cc1C(C)C,-5,0,1,-9,-5,23*
Cc1sc2nc3c(C(=O)N4CCN(c5ncccn5)CC4)cccn3c(=O)c2c1C,-8,x,0,x,7,-1
Cc1ccc(NC(=O)CSc2n[nH]c(-c3ccncc3)n2)cc1C,0,-1,1,-4,1,-1
N#Cc1c(N)nc(SCc2ccncc2)c(C#N)c1-c1cccs1,43*,-1,1,18,5,0
CC(C)(C)NCC(O)COc1ccccc1C(C)(C)C (configuration not stated),5,0,-2,17,80*,0
CCN1CCN(C(=O)C2c3cc(OC)c(OC)cc3C(=O)N(C)C2c2ccc(SC)cc2)CC1 (configuration not stated),-1,x,-1,x,60*,-1
C(=C\c1ccccc1)/CSc1nnc(-c2cccnc2)o1,1,-2,-4,16,0,-1
CCN(CC)C(NC(=O)c1ccccc1)C(=O)c1ccccc1 (configuration not stated),13,-1,-1,17,17,0
C=CCn1c(=O)c2ccccc2n2c(SCc3nc(N)nc(Nc4ccccc4C)n3)nnc12,30*,0,0,-55,-46,0
Cc1c(=O)n(OCc2ccccc2F)c2ccccc2[n+]1[O-],-9,0,25*,-15,-4,-1
c1ccc(CN2CCN(c3ncnc4c3[nH]c3ccccc34)CC2)cc1,35*,-6,1,63*,x,1
Cc1cc(C(=O)Nc2c(F)cc(F)cc2Br)no1,-2,-1,0,9,4,0
CCCN(CCC)C(=O)c1c(C)[nH]c(C(=O)OCC)c1C,-9,-1,0,-3,-7,1
CCc1ccc(S(=O)(=O)NCc2csc(-c3ccccc3)n2)s1,-6,0,-1,6,-12,-1
O=C(Nc1cccc(S(=O)(=O)C(F)F)c1)c1ccc(S(=O)(=O)N2CCOCC2)cc1,-4,-1,2,-1,0,0
Cn1c2ccc(Cl)cc2c2nc3ccccc3nc21,37*,1,2,-104,10,0
Cc1cc(/C=N/n2cnnc2)c(C)n1-c1cccc(Cl)c1,-3,1,-1,-10,-1,-1
CC1(C)CC(=O)C(C=Nc2ccc3cn[nH]c3c2)=C(O)C1,40*,-2,-3,13,36,0
CSc1ccccc1N=CC1=C(O)CC(C)(C)CC1=O,72*,-2,-4,26,74*,-2
CN(C)c1nc(N)nc(CSc2n[nH]c(-c3ccccc3)n2)n1,30*,2,-2,-57,-15,0
Cc1oc(-c2ccc(Cl)cc2)nc1CN1CCCC(C(=O)NCc2cccnc2)C1 (configuration not stated),12,-1,-1,26,4,12*
CN(C)C(=O)CSc1cccc2cccnc12,39*,-1,1,38,33,0
Cc1cc(Nc2ccccc2N2CCOCC2)n2ncnc2n1,-13,1,-1,-43,-12,1
SMILES,5HT1E antag,S1P3 agonist,5HT1a ag,S1P1 ag-PAM,5-HT1A blocker,5HT1E ag
O=C(O)CC1C(=O)NCCN1Cc1ccc(F)c(F)c1 (configuration not stated),-4,0,-5,4,-13,22*
CC(C)CNc1nc2c(c(=O)n(C)c(=O)n2C)n1Cc1cccc(Br)c1,-11,-4,-1,-12,x,0
CC(=O)OCC(=O)c1ccc2ccn(C(C)=O)c2c1,-5,0,-2,9,2,0
Cc1cccc2cc3c(nc12)SC(=NCC1CCCO1)N(Cc1ccco1)C3 (configuration not stated),32*,0,-3,-4,57*,1
CCOC(=O)N1CCN(CC(O)COc2c(OC)cccc2OC)CC1 (configuration not stated),-7,1,168*,-6,-10,0
CNc1nc(SCc2ccccc2)nc(N2CCOCC2)n1,33*,0,-7,-32,0,0
O=C(Nc1ccccc1)Nc1ccccn1,-2,0,-2,x,5,-1
O=C(Cn1c(C(=O)N2CCc3ccccc3C2)cc2sccc21)c1ccccc1,2,-2,-3,3,44*,0
CCOc1ccccc1-n1c(SCC(N)=O)nnc1-c1ccccc1,4,0,1,1,-12,0
COc1ccccc1C1CC(c2ccc(Cl)cc2)Nc2ncnn21 (configuration not stated),-13,-1,-1,x,31,0
Cc1ccc2c(CSc3nc4ccccc4c(=O)n3CCCO)cc(=O)oc2c1,33*,0,-1,-20,16,0
Oc1c(CN2CCc3ccccc3C2)cc(Cl)c2cccnc12,18,-3,30*,11,25,0
COC(=O)c1c(NC(=O)c2nc3ncccn3n2)sc(C(=O)N(C)C)c1C,23,0,-3,14,1,-1
CC1CCCC(NC(=O)c2ccc3c(=O)n(CC4CCCO4)c(=O)[nH]c3c2)C1C (configuration not stated),-8,0,54*,-5,-9,0
COc1ccc(Cl)cc1NC(=O)CSc1nnc(-c2ccncc2)n1CC1CCCO1 (configuration not stated),-2,0,1,-11,3,0
CCOC(=O)c1ccc2nc(NC(=O)c3cccs3)sc2c1,-6,x,-2,x,3,0
CCN(CC)C(=O)CSc1nc2ccccc2c(=O)n1CC1CCCCC1,37*,-7,4,25,x,0
CCCn1nc(NC(=O)c2cccs2)c2cc3cc(OC)ccc3nc21,18,1,6,-4,-16,2
COc1cccc(C2=NOC(C(=O)NCc3ccc(F)cc3)C2)c1 (configuration not stated),17,0,-4,4,37,1
CS(=O)(=O)n1nc(OC(=O)c2cccc3ccccc23)cc1N,-2,-2,-2,65*,43*,-1
Cc1sc(-n2c(C)cc(/C=N/n3cnnc3)c2C)c(C#N)c1C,12,-1,-1,8,x,0
CC1CCCC(NC(=O)CCn2c(=O)oc3ccccc32)C1C (configuration not stated),8,0,-1,0,2,-1
COc1cccc(C(=O)Cn2c(=O)n(CC3CCCO3)c(=O)c3ccccc32)c1 (configuration not stated),4,x,0,x,8,-1

# Source: PubChem BioAssay
